Test results reported in ChEMBL document CHEMBL4825692, “Benzofuranyl-2-imidazoles as imidazoline I2 receptor ligands for Alzheimer's disease” (Eur J Med Chem, 2021).

How the values were obtained:
[1] = molecular target: T1, Adrenergic receptor alpha-2 (Homo sapiens, UniProt P08913+P18825+P18089); experiment: Displacement of [3H]-RX821002 from adrenergic alpha 2 receptor in post-mortem human brain frontal cortex membrane measured after 30 mins by liquid scintillation counting spectrometry; type: cell membranes
T1 sequence (P08913 whole entry): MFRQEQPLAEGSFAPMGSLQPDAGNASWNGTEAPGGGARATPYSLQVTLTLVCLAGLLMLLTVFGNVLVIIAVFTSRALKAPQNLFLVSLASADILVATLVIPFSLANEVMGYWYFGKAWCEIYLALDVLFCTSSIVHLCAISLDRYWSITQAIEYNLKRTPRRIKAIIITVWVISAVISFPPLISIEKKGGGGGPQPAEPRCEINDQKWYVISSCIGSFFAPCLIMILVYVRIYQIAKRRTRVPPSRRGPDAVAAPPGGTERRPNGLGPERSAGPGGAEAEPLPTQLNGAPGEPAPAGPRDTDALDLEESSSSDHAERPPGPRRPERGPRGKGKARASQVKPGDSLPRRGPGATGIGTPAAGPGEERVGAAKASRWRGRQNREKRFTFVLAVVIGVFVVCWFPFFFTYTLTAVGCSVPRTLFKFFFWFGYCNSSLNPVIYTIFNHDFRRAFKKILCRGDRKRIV
T1 sequence (P18825 whole entry): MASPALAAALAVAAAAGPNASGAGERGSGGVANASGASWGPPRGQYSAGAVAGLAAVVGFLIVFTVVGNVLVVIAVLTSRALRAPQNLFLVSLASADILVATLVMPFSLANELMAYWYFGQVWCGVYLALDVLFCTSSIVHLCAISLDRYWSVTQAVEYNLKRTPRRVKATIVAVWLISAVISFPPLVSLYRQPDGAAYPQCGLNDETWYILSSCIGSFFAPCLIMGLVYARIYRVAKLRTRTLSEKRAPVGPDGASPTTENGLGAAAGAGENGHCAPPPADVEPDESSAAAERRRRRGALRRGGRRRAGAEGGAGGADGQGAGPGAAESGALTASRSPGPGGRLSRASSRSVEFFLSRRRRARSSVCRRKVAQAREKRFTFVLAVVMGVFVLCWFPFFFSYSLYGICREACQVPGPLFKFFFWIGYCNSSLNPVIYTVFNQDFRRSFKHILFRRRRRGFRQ
T1 sequence (P18089 whole entry): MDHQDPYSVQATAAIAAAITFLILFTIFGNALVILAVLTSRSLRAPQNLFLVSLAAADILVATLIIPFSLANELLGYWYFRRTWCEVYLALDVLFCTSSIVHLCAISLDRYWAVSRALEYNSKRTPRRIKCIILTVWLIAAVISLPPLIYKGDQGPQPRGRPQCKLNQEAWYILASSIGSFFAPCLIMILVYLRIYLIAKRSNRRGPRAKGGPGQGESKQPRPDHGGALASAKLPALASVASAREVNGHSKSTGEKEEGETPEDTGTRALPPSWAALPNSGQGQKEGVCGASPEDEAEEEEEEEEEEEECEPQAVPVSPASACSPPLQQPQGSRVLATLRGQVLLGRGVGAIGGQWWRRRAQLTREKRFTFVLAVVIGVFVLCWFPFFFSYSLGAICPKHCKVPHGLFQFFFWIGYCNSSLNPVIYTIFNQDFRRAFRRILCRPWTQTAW

Homo sapiens [2] = organism: Homo sapiens; experiment: Selectivity index, ratio of pKi for displacement of [3H]2-BFI from imidazoline I2 receptor in post-mortem human brain frontal cortex membrane to pKi for displacement of [3H]-RX821002 from adrenergic alpha 2 receptor in post-mortem human brain frontal cortex membrane; type: cell membranes
[3] = Permeability of compound by PAMPA-BBB assay; type: ADME
LN-229 = experiment: Cytotoxicity against human LN-229 cells at 100 uM by real time IncuCyte proliferation assay; type: cell-based; details: ln-229, 100 µM
Procedure, shortened: (§1)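 Adherent lines (LN-229, Capan-1, HCT-116, NCI-H460) seeded at 500–1500 cells/well and treated after overnight attachment. Suspension lines (HL-60, K-562, Z-138, DND-41) seeded at 2500–5500 cells/well directly with compound. Highest concentration 100 μM; proliferation tracked by real-time IncuCyte imaging over 72 h at 37 °C.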

CAPAN-1 = experiment: Cytotoxicity against human CAPAN-1 cells at 100 uM by real time IncuCyte proliferation assay; type: cell-based; details: capan-1, 100 µM; procedure, shortened: as §1
HCT-116 = experiment: Cytotoxicity against human HCT-116 cells at 100 uM by real time IncuCyte proliferation assay; type: cell-based; details: hct-116, 100 µM; procedure, shortened: as §1
NCI-H460 = experiment: Cytotoxicity against human NCI-H460 cells at 100 uM by real time IncuCyte proliferation assay; type: cell-based; details: nci-h460, 100 µM; procedure, shortened: as §1
[4] = Cytotoxicity against human DND41 cells at 100 uM by real time IncuCyte proliferation assay; type: cell-based; details: dnd41, 100 µM; procedure, shortened: as §1
HL-60 = experiment: Cytotoxicity against human HL-60 cells at 100 uM by real time IncuCyte proliferation assay; type: cell-based; details: hl-60, 100 µM; procedure, shortened: as §1
K562 = experiment: Cytotoxicity against human K562 cells at 100 uM by real time IncuCyte proliferation assay; type: cell-based; details: k562, 100 µM; procedure, shortened: as §1
Z-138 = experiment: Cytotoxicity against human Z138 cells at 100 uM by real time IncuCyte proliferation assay; type: cell-based; details: z-138, 100 µM; procedure, shortened: as §1
[5] = Displacement of [3H]2-BFI from imidazoline I2 receptor in post-mortem human brain frontal cortex membrane one site model measured after 45 mins by liquid scintillation counting spectrometry
[6] = Displacement of [3H]2-BFI from imidazoline I2 receptor low affinity site in post-mortem human brain frontal cortex membrane two site model measured after 45 mins by liquid scintillation counting spectrometry
[7] = Displacement of [3H]2-BFI from imidazoline I2 receptor high affinity site in post-mortem human brain frontal cortex membrane two site model measured after 45 mins by liquid scintillation counting spectrometry
Homo sapiens [8] = organism: Homo sapiens; experiment: Displacement of [3H]2-BFI from imidazoline I2 receptor in post-mortem human brain frontal cortex membrane assessed as occupancy at high affinity site measured after 45 mins by liquid scintillation counting spectrometry
[9] = Displacement of [3H]clonidine from imidazoline I1 receptor low affinity site in human hypothalamic membranes measured after 30 mins by liquid scintillation counting spectrometry; type: cell membranes, Hypothalamus, Membrane
[10] = Displacement of [3H]clonidine from imidazoline I1 receptor high affinity site in human hypothalamic membranes measured after 30 mins by liquid scintillation counting spectrometry; type: cell membranes, Hypothalamus, Membrane

| Compound | pKi [1] | Selectivity Index (Homo sapiens [2]) | Papp [3] | Activity (LN-229) | Activity (CAPAN-1) | Activity (HCT-116) | Activity (NCI-H460) | Activity [4] | Activity (HL-60) | Activity (K562) | Activity (Z-138) | pKi [5] | pKi [6] | pKi [7] | Activity (Homo sapiens [8]) | Ki [9] | Ki [10] |
| --- | --- | --- | --- | --- | --- | --- | --- | --- | --- | --- | --- | --- | --- | --- | --- | --- | --- |
| CCn1ccnc1-c1cc2cc(OC)ccc2o1.Cl | 4.21 | 6 | 12.4 ×10⁻⁶ cm/s | Non-Toxic | Non-Toxic | Non-Toxic | Non-Toxic | Non-Toxic | Non-Toxic | Non-Toxic | Non-Toxic | 4.96 | 4.16 | 6.95 | 35% |  |  |
| Cl.Oc1ccc2cc(-c3ncc[nH]3)oc2c1 | 3.76 | 52 | 0.1 ×10⁻⁶ cm/s | Non-Toxic | Non-Toxic | Non-Toxic | Non-Toxic | Non-Toxic | Non-Toxic | Non-Toxic | Non-Toxic | 5.48 |  |  |  |  |  |
| Cl.Cn1ccnc1-c1cc2ccccc2o1 | 3.75 | 170 | 17.4 ×10⁻⁶ cm/s | Non-Toxic | Non-Toxic | Non-Toxic | Non-Toxic | Non-Toxic | Non-Toxic | Non-Toxic | Non-Toxic | 5.98 | 5.35 | 6.99 | 38% |  |  |
| c1ccc2c(c1)OCC(C1=NCCN1)O2 (configuration not stated) [IDAZOXAN] |  |  | 3.3 ×10⁻⁶ cm/s | Non-Toxic | Non-Toxic | Non-Toxic | Non-Toxic | Non-Toxic | Non-Toxic | Non-Toxic | Non-Toxic | 7.41 | 5.76 | 7.87 | 40% |  |  |
| CCn1ccnc1-c1cc2ccc(OC)cc2o1.Cl | 3.17 | 123 | 14.8 ×10⁻⁶ cm/s | Non-Toxic | Non-Toxic | Non-Toxic | Non-Toxic | Non-Toxic | Non-Toxic | Non-Toxic | Non-Toxic | 5.26 | 5.11 | 9.13 | 12% |  |  |
| COc1nc(C)nc(Cl)c1NC1=NCCN1 [MOXONIDINE] |  |  |  |  |  |  |  |  |  |  |  |  |  |  |  | 12 µM | 0.0002 µM |
